Test results: ChEMBL document CHEMBL4118144, “Design, Synthesis, and Testing of Potent, Selective Hepsin Inhibitors via Application of an Automated Closed-Loop Optimization Platform” (J Med Chem, 2018)
Converted amounts (≈) assume the structure as drawn. The source made the active and inactive calls. The rule behind the calls is not given here.

Experiments:
[1] = biological target: Plasma kallikrein (Homo sapiens) (UniProt P03952); assay: Inhibition of human plasma kallikrein using H-D-Pro-Phe-Arg-pNA as substrate at 10 uM after 30 mins by spectrophotometric method relative to control
Summary of the method: (§1)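 Panel of ten serine proteases; percent inhibition read at compound concentrations of 1 µM and 10 µM, each value the mean of 2 experiments.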

[2] = biological target: T1, Serine protease hepsin (Homo sapiens, UniProt P05981); assay: Inhibition of hepsin-mediated conversion of Pro-HGF into active form in human Hs578T cells assessed as decrease in MET phosphorylation at 1 to 10 uM preincubated for 30 mins followed by recombinant human pro-HGF addition measured after 30 mins by immunoblot method; assay type: cell-based
Summary of the method: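 Hs578T or HCC1937 breast cells incubated with DMSO or inhibitor, then 50 ng/mL recombinant human Pro-HGF added; MET pathway activation (phospho-MET) assessed by immunoblotting.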

[3] = biological target: Prothrombin (Homo sapiens) (UniProt P00734); assay: Inhibition of human thrombin using Z-Gly-Pro-Arg-AMC as substrate at 10 uM after 60 mins by fluorescence spectrophotometric method relative to control; summary of the method: as §1
[4] = biological target: T2, Cathepsin G (Homo sapiens) (UniProt P08311); assay: Inhibition of human cathepsin G using Suc-Ala-Ala-Pro-Phe-AMC as substrate at 10 uM after 30 mins by fluorescence spectrophotometric method relative to control; summary of the method: as §1
T2 sequence (whole entry): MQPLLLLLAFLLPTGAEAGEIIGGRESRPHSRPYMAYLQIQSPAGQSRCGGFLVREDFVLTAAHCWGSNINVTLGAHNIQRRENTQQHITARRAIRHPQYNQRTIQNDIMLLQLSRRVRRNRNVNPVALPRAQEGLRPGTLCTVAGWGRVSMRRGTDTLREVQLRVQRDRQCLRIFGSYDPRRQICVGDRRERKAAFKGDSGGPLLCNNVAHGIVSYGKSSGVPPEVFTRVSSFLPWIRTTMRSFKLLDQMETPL

[5] = biological target: T1, Serine protease hepsin; assay: Inhibition of doxycycline induced Hepsin in human MCF10A cells assessed as prevention in loss of HAI-1 level at 10 uM preincubated for 30 mins followed by doxycycline addition measured after 6 hrs by Immunoblot assay; assay type: cell-based
Summary of the method: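 MCF10A-Indu20-hepsin cells (Dox-inducible hepsin) pretreated 30 min with compound or DMSO, then hepsin induced with 100 ng/mL doxycycline for 6 h; HAI-1 protein scored by immunoblot.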

[6] = biological target: T3, Hepatocyte growth factor activator serine protease (Homo sapiens) (UniProt Q04756); assay: Inhibition of C-terminal 10-His tagged recombinant human HGFA (Gln36 to Ser655 residues) expressed in mouse […] cells 10 uM after 15 mins by fluorescence assay relative to control; assay type: cell-based
T3 sequence (whole entry): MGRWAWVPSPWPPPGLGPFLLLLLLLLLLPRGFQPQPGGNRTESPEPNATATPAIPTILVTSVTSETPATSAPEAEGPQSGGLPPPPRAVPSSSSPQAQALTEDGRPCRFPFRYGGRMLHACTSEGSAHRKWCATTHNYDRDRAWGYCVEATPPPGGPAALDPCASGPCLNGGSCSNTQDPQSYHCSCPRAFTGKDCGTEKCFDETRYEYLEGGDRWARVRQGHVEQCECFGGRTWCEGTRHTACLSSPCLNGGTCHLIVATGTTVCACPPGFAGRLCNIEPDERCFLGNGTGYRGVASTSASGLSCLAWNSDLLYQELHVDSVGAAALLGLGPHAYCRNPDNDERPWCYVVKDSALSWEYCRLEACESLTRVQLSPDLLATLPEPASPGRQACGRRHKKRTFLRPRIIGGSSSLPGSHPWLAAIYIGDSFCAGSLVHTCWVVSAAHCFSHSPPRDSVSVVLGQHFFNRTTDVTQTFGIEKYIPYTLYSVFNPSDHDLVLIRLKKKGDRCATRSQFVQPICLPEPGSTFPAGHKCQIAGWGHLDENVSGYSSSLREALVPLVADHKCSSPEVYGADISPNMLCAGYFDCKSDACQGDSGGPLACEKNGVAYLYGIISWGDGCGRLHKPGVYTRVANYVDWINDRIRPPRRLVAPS

[7] = Kinetic solubility of the compound in PBS at pH 7.4 at 6.75 to 200 uM after 90 mins by UV absorbance based assay; assay type: physicochemical; conditions: read-out: Kinetic_solubility
[8] = biological target: T4, Chymase (Homo sapiens) (UniProt P23946); assay: Inhibition of human chymase using Suc-Ala-Ala-Pro-Phe-AMC as substrate at 1 uM after 120 mins by fluorescence spectrophotometric method relative to control; summary of the method: as §1
T4 sequence (whole entry): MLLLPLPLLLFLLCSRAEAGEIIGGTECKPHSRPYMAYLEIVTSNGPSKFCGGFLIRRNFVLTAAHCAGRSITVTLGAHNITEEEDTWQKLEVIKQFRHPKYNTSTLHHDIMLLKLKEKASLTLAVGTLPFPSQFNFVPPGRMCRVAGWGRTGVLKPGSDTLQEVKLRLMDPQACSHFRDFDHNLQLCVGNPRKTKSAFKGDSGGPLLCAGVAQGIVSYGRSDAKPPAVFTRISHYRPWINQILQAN

[9] = biological target: Plasma kallikrein (Homo sapiens) (UniProt P03952); assay: Inhibition of human plasma kallikrein using H-D-Pro-Phe-Arg-pNA as substrate at 1 uM after 30 mins by spectrophotometric method relative to control; summary of the method: as §1
[10] = Half life in human liver microsomes at 3 uM preincubated for 5 mins followed by NADPH addition by LC-MS/MS analysis; assay type: ADME, microsome
[11] = biological target: T5, Neutrophil elastase (Homo sapiens) (UniProt P08246); assay: Inhibition of elastase (unknown origin) at 1 uM relative to control; summary of the method: as §1
T5 sequence (whole entry): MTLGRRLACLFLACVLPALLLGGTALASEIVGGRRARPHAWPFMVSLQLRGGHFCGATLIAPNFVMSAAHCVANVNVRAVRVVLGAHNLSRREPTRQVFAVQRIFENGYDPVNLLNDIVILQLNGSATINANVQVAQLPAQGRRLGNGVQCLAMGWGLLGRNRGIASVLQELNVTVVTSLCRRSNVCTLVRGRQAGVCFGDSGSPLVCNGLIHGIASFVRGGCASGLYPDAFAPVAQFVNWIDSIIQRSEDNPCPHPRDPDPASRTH

[12] = biological target: Urokinase-type plasminogen activator (Homo sapiens, UniProt P00749); assay: Inhibition of recombinant C-terminal His10-tagged human uPA (M1 to L431 residues) expressed in mouse NS0 cells using Z-GGR-AMC as substrate after 15 mins by manual fluorescence assay
[13] = biological target: Prothrombin (Homo sapiens) (UniProt P00734); assay: Inhibition of human thrombin using Z-Gly-Pro-Arg-AMC as substrate at 1 uM after 60 mins by fluorescence spectrophotometric method relative to control; summary of the method: as §1
[14] = biological target: T5, Neutrophil elastase (Homo sapiens); assay: Inhibition of elastase (unknown origin) at 10 uM relative to control; summary of the method: as §1
[15] = biological target: Tryptase (Homo sapiens) (UniProt Q9BZJ3+Q15661+Q9NRR2); assay: Inhibition of recombinant full length human tryptase usingZ-Gly-Pro-Arg-AMC as substrate at 10 uM after 60 mins by fluorescence spectrophotometric method relative to control; assay type: protein assay; summary of the method: as §1
[16] = biological target: T4, Chymase (Homo sapiens); assay: Inhibition of human chymase using Suc-Ala-Ala-Pro-Phe-AMC as substrate at 10 uM after 120 mins by fluorescence spectrophotometric method relative to control; summary of the method: as §1

Plasma kallikrein (Homo sapiens), sequence (P03952 20-390 limits assumed): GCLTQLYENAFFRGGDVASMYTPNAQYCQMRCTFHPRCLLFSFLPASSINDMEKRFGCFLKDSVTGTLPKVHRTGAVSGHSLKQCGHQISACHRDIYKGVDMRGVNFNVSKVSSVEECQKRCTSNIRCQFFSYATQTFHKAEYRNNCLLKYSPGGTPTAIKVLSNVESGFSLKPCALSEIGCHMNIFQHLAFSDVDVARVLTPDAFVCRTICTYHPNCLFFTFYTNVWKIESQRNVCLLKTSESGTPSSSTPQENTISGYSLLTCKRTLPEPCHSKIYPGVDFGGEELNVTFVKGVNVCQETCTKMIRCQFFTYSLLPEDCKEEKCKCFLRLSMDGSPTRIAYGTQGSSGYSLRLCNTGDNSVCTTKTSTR
Plasma kallikrein (Homo sapiens), sequence (P03952 391-638 limits assumed): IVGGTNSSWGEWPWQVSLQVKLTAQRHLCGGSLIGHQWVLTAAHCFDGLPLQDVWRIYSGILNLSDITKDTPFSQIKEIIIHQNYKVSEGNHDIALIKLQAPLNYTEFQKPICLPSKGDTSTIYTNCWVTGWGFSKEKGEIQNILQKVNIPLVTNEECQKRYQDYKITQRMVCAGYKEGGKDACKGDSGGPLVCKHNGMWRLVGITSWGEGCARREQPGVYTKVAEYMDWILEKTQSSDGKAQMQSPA
T1 sequence (P05981 1-162 limits assumed): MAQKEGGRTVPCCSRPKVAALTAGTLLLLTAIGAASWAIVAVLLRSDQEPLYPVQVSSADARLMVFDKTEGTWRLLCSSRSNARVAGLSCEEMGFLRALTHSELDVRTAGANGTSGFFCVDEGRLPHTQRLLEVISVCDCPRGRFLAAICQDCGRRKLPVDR
T1 sequence (P05981 163-417 limits assumed): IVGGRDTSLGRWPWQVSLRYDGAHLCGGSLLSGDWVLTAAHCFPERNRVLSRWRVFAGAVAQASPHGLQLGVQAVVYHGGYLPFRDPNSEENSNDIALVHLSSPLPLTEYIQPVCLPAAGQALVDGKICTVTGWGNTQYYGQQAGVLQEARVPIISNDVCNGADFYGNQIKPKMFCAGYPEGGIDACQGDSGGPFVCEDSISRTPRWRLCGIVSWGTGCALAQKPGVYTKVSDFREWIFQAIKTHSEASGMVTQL

For Cc1ccc(S(=O)(=O)N[C@@H](C(=O)Nc2ccc(C(=N)N)cc2)C2CCCCC2)cc1, the inhibition [1] was 29%, the inhibition [2] was “Active” and the inhibition [3] was 12%. For the same compound, the inhibition [4] was < 10%, the inhibition [5] was “inactive” and the inhibition [6] was 22%. For the same compound, the solubility kinetic at 1.5 h [7] was > 200 µM, the inhibition [8] was < 10% and the inhibition [9] was < 10%. The half-life at 3 µM [10] was 89 min, the inhibition [11] was < 10% and the IC50 [12] was 10 to 1950 µM. The inhibition [13] was 11%, the inhibition [14] was < 10% and the inhibition [15] was 98%. For the same compound, the inhibition [16] was < 10%.
In the case of N=C(N)c1ccc(NC(=O)[C@H](NS(=O)(=O)c2ccc(F)cc2)C2CCCCC2)cc1, the inhibition [1] is reported as 34%, the inhibition [2] is reported as “Active” and the inhibition [3] is reported as 10%. The inhibition [4] was < 10%, the inhibition [5] was “inactive” and the inhibition [6] was 24%. The solubility kinetic at 1.5 h [7] was 200 µM (≈ 86.5 µg/mL), the inhibition [8] was < 10% and the inhibition [9] was 12%. The half-life at 3 µM [10] was 16 min, the inhibition [11] was < 10% and the IC50 [12] was 280 µM. For the same compound, the inhibition [13] was < 10%, the inhibition [14] was < 10% and the inhibition [15] was 91%. The inhibition [16] was < 10%.
With Cc1ccc(S(=O)(=O)N[C@@H](C(=O)Nc2ccc(C(=N)N)cc2)c2ccccc2)cc1 the inhibition [1] was 85%, the inhibition [2] was “Active” and the inhibition [3] was 44%. For the same compound, the inhibition [4] was < 10%, the inhibition [5] was “Active” and the inhibition [6] was 24%. For the same compound, the solubility kinetic at 1.5 h [7] was > 200 µM, the inhibition [8] was < 10% and the inhibition [9] was 34%. For the same compound, the half-life at 3 µM [10] was 53 min, the inhibition [11] was < 10% and the IC50 [12] was 140 µM. The inhibition [13] was < 10%, the inhibition [14] was < 10% and the inhibition [15] was 80%. The inhibition [16] was < 10%.
